species: Rattus norvegicus; test: In vitro growth hormone (GH) releasing activity in rat primary pituitary cells.; assay type: functional; details: Pituitary gland cell, read-out: ED50 (the source's name)
Method in brief: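 Rat anterior pituitaries dispersed with 0.2% collagenase and 0.2% hyaluronidase, then cultured 3–4 days at 37 °C, 5% CO₂, in DMEM with 10% horse serum and 2.5% FBS. Cells washed in medium with 25 mM HEPES pH 7.4, then exposed in quadruplicate to serially diluted agents (final 1% DMSO) for 15 min at 37 °C. Medium GH measured by double-antibody RIA; ED₅₀ = dose giving 50% maximal GH release.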

| SMILES | EC50 [µM] |
| --- | --- |
| CC(C)(N)C(=O)N[C@@H]1CCc2ccccc2N(Cc2ccc(-c3ccccc3-c3nn[nH]n3)cc2)C1=O | 0.03 |
| CN(C)C(=O)NCc1ccccc1-c1ccc(CN2C(=O)[C@H](NC(=O)C(C)(C)N)CCc3ccccc32)cc1 | 0.06 |
| CNC(=O)NCc1ccccc1-c1ccc(CN2C(=O)[C@H](NC(=O)CC(C)(C)N)CCc3ccccc32)cc1 | 0.006 |
| CC(C)(N)C(=O)N[C@@H]1CCc2ccccc2N(Cc2ccc(-c3ccccc3CNC(=O)NCCO)cc2)C1=O | 0.002 |
| CCNC(=O)NCc1ccccc1-c1ccc(CN2C(=O)[C@H](NC(=O)C(C)(C)N)CCc3ccccc32)cc1 | 0.006 |
| CCCNC(=O)NCc1ccccc1-c1ccc(CN2C(=O)[C@H](NC(=O)C(C)(C)N)CCc3ccccc32)cc1 | 0.144 |
| CC(C)NC(=O)NCc1ccccc1-c1ccc(CN2C(=O)[C@H](NC(=O)C(C)(C)N)CCc3ccccc32)cc1 | 0.27 |
| CC(C)(N)C(=O)N[C@@H]1CCc2ccccc2N(Cc2ccc(-c3ccccc3CNC(=O)NC3CC3)cc2)C1=O | 0.045 |
| CC(C)(N)CC(=O)N[C@@H]1CCc2ccccc2N(Cc2ccc(-c3ccccc3-c3nn[nH]n3)cc2)C1=O | 0.06 |
| CNC(=O)NCCc1ccccc1-c1ccc(CN2C(=O)[C@H](NC(=O)C(C)(C)N)CCc3ccccc32)cc1 | 0.04 |
| CC(C)(N)C(=O)N[C@@H]1CCc2ccccc2N(Cc2ccc(-c3ccccc3CNC(=O)NCc3ccccc3)cc2)C1=O | 0.39 |
| CC(C)(N)C(=O)N[C@@H]1CCc2ccccc2N(Cc2ccc(-c3ccccc3CNC(N)=O)cc2)C1=O | 0.021 |
| CNC(=O)Nc1ccccc1-c1ccc(CN2C(=O)[C@H](NC(=O)CC(C)(C)N)CCc3ccccc32)cc1 | 0.05 |
| CC(C)(N)CC(=O)N[C@@H]1CCc2ccccc2N(Cc2ccc(-c3ccccc3C(N)=O)cc2)C1=O | 0.08 |
| CC(C)(N)CC(=O)N[C@@H]1CCc2ccccc2N(Cc2ccc(-c3ccccc3CN)cc2)C1=O | > 1 |
| CNC(=O)NCc1ccccc1-c1ccc(CN2C(=O)[C@H](NC(=O)C(C)(C)N)CCc3ccccc32)cc1 | 0.001 |
| CC(=O)NCc1ccccc1-c1ccc(CN2C(=O)[C@H](NC(=O)CC(C)(C)N)CCc3ccccc32)cc1 | 0.2 |
